Measurements reported in the RNAGym collection of RNA variant scans (doi:10.1126/science.aae0568).
Fewer inactive variants are shown than the library holds.

B1: tRNA (parent)
chain: GUUCCGUUGGCGUAAUGGUAACGCGUCUCCCUCCUAAGGAGAAGACUGCGGGUUCGAGUCCCGUACGGAACG

Variants of: B1
Assay: yeast fitness relative to wild type (ratio to wild type); higher = fitter; tRNA-Arg(CCU), competitive growth, 37 C, YPD
Summary of the method: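 Variants of the tRNA-Arg(CCU) gene, chemically synthesised with a 3% per-site mutation rate at 69 sites, were placed at the native genomic locus in Saccharomyces cerevisiae. The pooled strains were competed in YPD at 37°C for 24 hours in six parallel replicates. Gene amplicons from the start population and from each end population were read by 100-nucleotide paired-end sequencing. Darwinian fitness relative to wild type came from changes in genotype frequencies; genotypes needed ≥ 100 starting reads, and estimates < 0.5 were set to 0.5.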

**Q.** With GUUCCGUUGGCGUAAUGGUAACGCGUGUCCCUCCUAAGGAGAAGACUCGGGGUUCGAGUCCCGUACGGAACG as the variant, how does the yeast fitness read?
**A.** Its yeast fitness is 0.503.

**Q.** Which yeast fitness does the source give for GUUCCGUUGGCGUAAUGGUAACGCGUGUCCCUCCUAAGAAGAAGACUGCGGGUUCGAGUCCCGUAUAGAACG here?
**A.** Its yeast fitness is at most 0.5.

**Q.** For GUUCCGUUGGCGUAAUGGUAACGCGUGUCCCUCCUAAGGAGAAGACUGCGGGUACGAGUCCCGUACGGAACG, which yeast fitness is on record?
**A.** Its yeast fitness is 0.544.

**Q.** With GUUCCGUUGGCGUAAUGGUAACGCGUGUCCCGCCUAAGGUGUAGACUGCGGGUUGGAGUCCCGUACGGAACG as the variant, how does the yeast fitness read?
**A.** Its yeast fitness is at most 0.5.

**Q.** With GUUCCGUUGGCGUAAUGGUAACGCGUGACCCUCUUAAGGAGAAGACUGCGGGUUCGAGUCCCGUACGGAACG as the variant, how does the yeast fitness read?
**A.** The yeast fitness was at most 0.5.

**Q.** With GUUCCGUUGGCGUAAUGGUAACGCGUGUCCCUCCUAAGGAAAAGACUGCGGGUUCGAGUCCCGUACGCAACG as the variant, how does the yeast fitness read?
**A.** Its yeast fitness is 0.71.

**Q.** For GUUCCGUUGGCGUAAUGGUAACGCGUGUCCCUCCUAAGGAAAAGACUGCGGGUUCGAGUCCCGUACGGAACG, which yeast fitness is on record?
**A.** The yeast fitness was 1.03.

**Q.** Which yeast fitness does the source give for GUUCCGUUGGCGUAAUGGUAACGCGUGUCCCUCCUAAGGAGAACGCUGCGGGUUCGAGUCCCGAACGGAACG here?
**A.** The yeast fitness was at most 0.5.

**Q.** Which yeast fitness does the source give for GUUCCGUUGGCGUAAUGGUAACGCGUGACCCUCCUAAGGAGAUGACUGCGGGUUCGAGUCCCGUACGGAACG here?
**A.** The yeast fitness was 0.582.

**Q.** Which yeast fitness does the source give for GUUCCGUUGGCGUAAUGGUAACGCGUGGCCCUCCUAAGGAGAAGACUGCGGGUUCGAGUCCCGUAGCGAACG here?
**A.** The yeast fitness was at most 0.5.

**Q.** With GUUCCGUUGGCGUAAUGGUAACGCGUGUCCCUCCUAAGGAGAAGACUGCGGGUUCGAGGCCCGUACGGAACG as the variant, how does the yeast fitness read?
**A.** The yeast fitness was 0.641.

**Q.** For GUUCCGUUGGCGUAAUGGUAACGCGUUUCCCUCCUAAGGAGAAGACUGCGGGUUCGAGUCCCGUACGGAACG, which yeast fitness is on record?
**A.** The yeast fitness was 0.995.

**Q.** With GUUCCGUUGGCGUAAUGGUAACGCGUGUCCCUCCUAAGGAGAAGACUGCGGGUCCGAGUCCUGUACGGAACG as the variant, how does the yeast fitness read?
**A.** The yeast fitness was 0.552.

**Q.** Which yeast fitness does the source give for GUUCCGUUGGCGUAAUGGUAACGCGUGUCCCCCCUAAGGAGAAGACUGCGGGUUCGAGUCCUGUACGGAACG here?
**A.** Its yeast fitness is 0.62.

**Q.** With GUUCCGUUGGCGUAAUGGUAACGCGUGUCCCUCCUAAGGAGAAGACUGCGGGGUCGAGUCCCGUACGGAACG as the variant, how does the yeast fitness read?
**A.** Its yeast fitness is at most 0.5.

**Q.** For GUUCCGUUGGCGUAAUGGUAACGCGUGUCCCUCCUAAGGAAAAGACUGCGGGUUCGAGUCCCGUACUGAACG, which yeast fitness is on record?
**A.** Its yeast fitness is 0.709.

**Q.** For GUUCCGUUGGCGUAAUGGUAACGCGUGUCCCUCCUAAGGAAAAGACUGCGGGUUCGAGUCCCGUACAGAACG, which yeast fitness is on record?
**A.** Its yeast fitness is 0.789.

**Q.** With GUUCCGUUGGCGUAAUGGUAACGCGUUUCCCUCCUCAGGAGAAGACUGCGGGUACGAGUCCUGUACGGAACG as the variant, how does the yeast fitness read?
**A.** The yeast fitness was at most 0.5.

**Q.** With GUUCCGUUGGCGUAAUGGUAACGCGUGACGUUCCUAAGGAGAAGACUGCGGGUUCGAGUCCCGUACGCACCG as the variant, how does the yeast fitness read?
**A.** Its yeast fitness is at most 0.5.

**Q.** With GUUCCGUUGGCGUAAUGGUAACGCGUGUCCCUCCAAAGGAGAAGACUGCGGAUUCGGGUCCCGUACGGUUCG as the variant, how does the yeast fitness read?
**A.** Its yeast fitness is at most 0.5.

**Q.** Which yeast fitness does the source give for GUUCCGUUGGCGUAAUGGUAACGCGUUUCCCUCCUAUGGAGAAGACUGCGGGUUCGAGUCCCGUUCGGAACG here?
**A.** Its yeast fitness is 0.591.

**Q.** With GUUCCGUUGGCGUAAUGGUAACGCGUGUCCCUCCUAAGGAAAAGACUGCGGGUUUGAGUCCCGUACGGAACG as the variant, how does the yeast fitness read?
**A.** The yeast fitness was 0.618.

**Q.** With GUUCCGUUGGCGUAAUGGUAACGCGUGUCCCUCCUAAGGAGAAGACUGCGGGUUCGAGUCCCGUACUGAACG as the variant, how does the yeast fitness read?
**A.** Its yeast fitness is 0.632.

**Q.** For GUUCCGUUGGCGUAAUGGUAACGCGUUUCCCUCCUGAGGAGAAGACUGCGGGUUCCAGUCCCGUACGGAACG, which yeast fitness is on record?
**A.** Its yeast fitness is at most 0.5.

**Q.** With GUUCCGUUGGCGUAAUGGUAACGCGUUUCCCUCCUCAGGAGAAGACUGCGGGUUCGGGUCCCGUACGGAACG as the variant, how does the yeast fitness read?
**A.** The yeast fitness was at most 0.5.

**Q.** For GUUCCGUUGGCGUAAUGGUAACGCGUUUCCCUCCUAAGGCGAAGACUGCGGGUUCGAAUCCCGUACGGAACG, which yeast fitness is on record?
**A.** The yeast fitness was 0.626.

**Q.** With GUUCCGUUGGCGUAAUGGUAACGCGUGUCCCUCCUAAGGAGAAGACUGCGGGUUCGAGUCCCGUACGCAACG as the variant, how does the yeast fitness read?
**A.** Its yeast fitness is 0.65.

**Q.** With GUUCCGUUGGCGUAAUGGUAACGCGUUUCCCUCCUAUGGAGAAGACGGCGGGUUCGAGUCCCGUACGGAACG as the variant, how does the yeast fitness read?
**A.** Its yeast fitness is 0.531.

**Q.** For GUUCCGUUGGCGUAAUGGUAACGCGUGUCCCUCCUAAGGAGAAGACUGCGGAUUCGAGUCCCAUACGGAACG, which yeast fitness is on record?
**A.** Its yeast fitness is 0.533.

**Q.** With GUUCCGUUGGCGUAAUGGUAACGCGUGUCCCUCCUAAGGAGAAGACCGCAGGUUCGGGUGCCGUACGGAACG as the variant, how does the yeast fitness read?
**A.** Its yeast fitness is 0.636.

**Q.** For GUUCCGUUGGCGUAAUGGUAACGCGUGUCCCUCCAAAGGAGAAGUCUGCGGGUUCGAGUCCCGUACAGAACG, which yeast fitness is on record?
**A.** The yeast fitness was 0.612.

**Q.** For GUUCCGUUGGCGUAAUGGUAACGCGUUUCCCUCCUAGCGAGACGACUGCGGGUUCGAGUCCGGUACGGAACG, which yeast fitness is on record?
**A.** The yeast fitness was 0.508.

**Q.** For GUUCCGUUGGCGUAAUGGUAACGCGUGUCCCUCCUAAGGAGAAGACAGCGGGUUCGAGUCCCGUACGGAACG, which yeast fitness is on record?
**A.** Its yeast fitness is 0.702.

**Q.** For GUUCCGUUGGCGUAAUGGUAACGCGUUUCCCUCCUAAGGUGAAGACUGCGGGUCCGAGUCCCGUACGGAACG, which yeast fitness is on record?
**A.** The yeast fitness was at most 0.5.

**Q.** For GUUCCGUUGGCGUAAUGGUAACGCGUGUCCCUCCUAAGGAGAAGACUGCGGGUCCGAGUCCCGUACGGGACG, which yeast fitness is on record?
**A.** The yeast fitness was 0.625.

**Q.** Which yeast fitness does the source give for GUUCCGUUGGCGUAAUGGUAACGCGUGUCCCGCCUCAGGAGAAGAGUGCGGGUUCGAGUCCCGUACGGAACG here?
**A.** Its yeast fitness is at most 0.5.

**Q.** For GUUCCGUUGGCGUAAUGGUAACGCGUGUCCCUCCAAAGGAGAAGACUGCGGGUUCGAGUCCCGUACGGAACG, which yeast fitness is on record?
**A.** Its yeast fitness is 0.636.
